High-throughput results: PubChem BioAssay, several laboratories
RanGTP-Impb inh – inhibitors of RanGTP-importin-beta interaction, primary screen, biochemical, FRET, CFP-Ran, YFP-importin-beta, homogeneous | Ran GTPase (GTP-bound) - importin-beta complex | cell-free CFP-Ran/YFP-importin-beta FRET ratio | inhibition, % (no concentration beside the values) | 300,000 tested, 1.1% active | AID 2216, 2009;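 active = more than half of the replicate wells show a fall in the fluorescence ratio signal beyond about 16%, limit read from the data, passing the limit was not always enough; inconclusive = exactly half of the replicate wells pass the set limit; inactive = fewer than half of replicates pass the limit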;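 note: 0% = DMSO wells and 100% = Ran loaded with GDP instead of GTP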
Runt-SMMHC FRET – inhibitors of RUNX1 Runt–CBFb-SMMHC binding, primary screen, biochemical, FRET, Cerulean-Runt, Venus-CBFb-SMMHC, uHTS. Runt-related transcription factor 1 (Homo sapiens) + Core-binding factor subunit beta …. Cerulean-Runt/Venus-CBFb-SMMHC FRET ratio 530/480, 1 h. inhibition, % at 20 µM. 220,000 tested, 0.74% active;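 active = mean inhibition across duplicate retests at 20 µM reaching about 50%, limit read from the data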;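 note: 0% = DMSO wells and 100% = wells with excess untagged CBFb-SMMHC; inhibitors lower the FRET ratio by blocking Runt binding to CBFb-SMMHC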
Hck Nef HTS – inhibitors of Nef-activated human Hck kinase, primary screen, biochemical, Z-Lyte FRET, 384-well, Hck-YEEI | Recombinant Hck-YEEI plus Nef, Z-Lyte FRET kinase assay | inhibition, % at 20 µM | Tyrosine-protein kinase HCK (Homo sapiens), P08631 | 220,000 tested, 0.68% active;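 active = Hck-Nef kinase inhibition above about 50%, limit read from the data; inactive = inhibition below that limit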;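 note: 0% = DMSO with Hck plus Nef and 100% = Hck alone without Nef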
Target sequence (P08631 whole entry, looked up): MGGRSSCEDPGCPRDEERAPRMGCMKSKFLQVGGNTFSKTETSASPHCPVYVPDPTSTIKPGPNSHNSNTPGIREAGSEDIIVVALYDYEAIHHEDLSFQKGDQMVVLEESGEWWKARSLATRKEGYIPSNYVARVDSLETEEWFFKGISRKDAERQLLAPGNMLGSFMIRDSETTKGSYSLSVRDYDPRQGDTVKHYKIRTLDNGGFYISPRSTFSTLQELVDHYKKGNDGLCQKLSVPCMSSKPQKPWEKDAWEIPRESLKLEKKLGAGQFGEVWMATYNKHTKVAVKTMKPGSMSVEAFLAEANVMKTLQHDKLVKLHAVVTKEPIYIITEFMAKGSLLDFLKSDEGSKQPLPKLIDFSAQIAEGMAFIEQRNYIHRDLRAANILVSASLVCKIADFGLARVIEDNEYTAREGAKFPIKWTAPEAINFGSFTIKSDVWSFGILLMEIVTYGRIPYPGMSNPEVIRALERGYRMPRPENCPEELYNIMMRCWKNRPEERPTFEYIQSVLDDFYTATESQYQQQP
Runt-CBFb FRET – inhibitors of RUNX1 Runt–CBFb binding, primary screen, biochemical, FRET, Cerulean-Runt, Venus-CBFb, uHTS; inhibition, % at 20 µM; Runt-related transcription factor 1 (Homo sapiens) + Core-binding factor subunit beta …; Cerulean-Runt/Venus-CBFb FRET ratio 530/480, 1 h; 220,000 tested, 0.46% active;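 active = inhibition over about 50% at 20 µM in the single-dose screen, limit read from the data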;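 note: 0% = DMSO wells and 100% = excess unlabeled CBFb competitor control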
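Assay system: Cerulean-Runt domain / Medium: Tris 50 mM pH 7.5, KCl, K2SO4, 0.01% BSA / Timing: protein complex preformed 1 h, compound exposure 1 h, room temperature, dark / Measured by: FRET, excitation 422 nm, emission at 530 and 480 nm / Evaluation: loss of energy transfer signal / Control set: 5 µM unlabeled CBFb as full-inhibition high control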
RUNX1 CBFb TR – inhibitors of RUNX1 Runt–CBFb binding, biochemical, TR-FRET; shares compounds with Runt-CBFb FRET; TR-FRET RUNX1 Runt domain-CBFb binding; inhibition, % at 20 µM; 480 tested, 20% active; AID 1502, 2009; in the data active = inhibition above about 40%
Active calls of the source: *; ? = inconclusive; . = no result shown; + = active, no number. Most compounds without a hit are left out; they make up all but 1.8% or so of the library.

SMILES	RanGTP-Impb inh	Runt-SMMHC FRET	Hck Nef HTS	Runt-CBFb FRET	RUNX1 CBFb TR
COCC(=O)Nc1ccc(OC)c(Cl)c1	2.5	2.0	-24.1	2.4	.
CCCC(=O)N(c1ccc2oc(=O)sc2c1)S(=O)(=O)c1cccs1	.	31.5	2.8	62.8*	10.0
O=C(CN1CCN(c2ccccc2)CC1)Nc1cccc(C(F)(F)F)c1	9.2	-1.0	-0.5	59.4*	-15.5
CCOC(=O)c1c(-c2ccccc2)oc2ccc(OC(C)=O)cc12	-2.4	-1.4	0.6	51.6*	29.2
COc1ccc(OC)c(S(=O)(=O)N(C(C)=O)c2ccc3oc(=O)sc3c2)c1	-1.0	.	18.7	66.6*	12.5
Cc1cc(=O)oc2cc(NC(=S)NNC(=O)c3c(Cl)cnn3C)ccc12	-0.8	.	.	.	.
Cc1ccc(NC(=O)CSc2ncc(S(=O)(=O)c3ccccc3)c(=O)[nH]2)cc1C	1.2	-5.1	1.9	2.1	.
CCOC(=O)c1cc2c(=O)n3ccccc3nc2n(CCOC)c1=NC(=O)C(C)(C)C	76.6*	-15.6	101.0*	76.6*	-7.3
S=c1nccc(-c2cccs2)[nH]1	3.2	49.7	25.4	65.1*	6.2
CCOC(=O)CC(=O)CSc1nc(CC)c(C)cc1C#N	2.7	31.8	8.7	52.8*	-81.6
CC1(C)CC(=O)C2=C(C1)OC(N)=C(C#N)C2c1ccccc1 (configuration not stated)	?	-0.7	1.5	-0.5	.
Cc1ccc(S(=O)(=O)NC(C(=O)Oc2cc3oc(=O)cc(C)c3cc2Cl)C(C)C)cc1 (configuration not stated)	?	114.9*	100.3*	60.6*	52.8*
COCCN(C(=S)Nc1c(C)cc(C)cc1C)C(C)c1cccnc1 (configuration not stated)	?	41.7	0.7	51.3*	-11.9
CCCN1CCN(C2CCCCC2NS(=O)(=O)c2ccccc2)CC1 (configuration not stated)	3.1	.	.	.	.
CCCCc1cc(=O)oc2c(CN(CC)CC)c(O)c(Cl)cc12	?	150.2*	154.6*	74.9*	-32.1
CC(=O)c1c(N2CCN(c3ccccc3)CC2)nc(=S)n(-c2ccccc2)c1C	2.1	-37.7	0.4	-0.6	.
CCOc1ccc(C2N(c3ccc(OC)cc3)C(=O)C3CCCN32)cc1OC (configuration not stated)	5.3	-2.7	-0.2	1.3	.
CCN(CC)S(=O)(=O)c1cccc(NC(=O)CN(C)Cc2cccc(OC)c2)c1	0.0	-2.5	6.7	-0.5	.
COc1ccccc1C(=O)NC(=S)Nc1ccccc1N1CCCC1	3.8	.	.	.	.
Cc1ccccc1N=Cc1cc2c(cc1O)OC(N)=C(C#N)C2c1ccccc1 (configuration not stated)	30.4*	108.8*	5.8	71.1*	0.2
O=C(Nc1ccsc1C(=O)O)c1ccccc1Cl	-1.1	.	.	.	.
NC(=O)c1ccc(/C(N)=N/S(=O)(=O)c2cc(C(F)(F)F)cc(C(F)(F)F)c2)cc1	6.0	-2.0	17.1	-1.3	.
CC(=O)NS(=O)(=O)c1ccc(NS(=O)(=O)c2ccc3ccccc3c2)cc1	3.4	.	.	.	.
COc1ccc(C(=O)NCc2nnc(SCC(=O)Nc3nc4ccccc4s3)o2)cc1	0.9	-3.3	1.2	56.7*	-23.4
O=C1CCCC2=C1C(c1ccc(O)c(O)c1)c1c(ccc3ncccc13)N2 (configuration not stated)	5.5	40.7	21.6	51.1*	44.1*
SMILES	RanGTP-Impb inh	Runt-SMMHC FRET	Hck Nef HTS	Runt-CBFb FRET	RUNX1 CBFb TR
N#Cc1c(N)n(-c2cccc(O)c2)c2nc3ccccc3nc12	26.5*	101.5*	72.4*	72.8*	27.5
O=c1oc2ccccc2cc1-c1ccccc1	-5.5	2.4	11.9	-2.8	.
O=C(CCn1cnnn1)N1CCCC(Nc2ccc(F)c(F)c2)C1 (configuration not stated)	-3.6	.	.	.	.
COC(=O)c1ccc(C(=O)OC)c(NC(=S)N2CCCC2)c1	10.9	.	.	.	.
CCOCCCn1c(SCc2ccccc2)nnc1-c1ccncc1	4.6	.	.	.	.
CCCCOC(=O)Nc1ccccc1C(N)=O	?	116.3	1.5	51.0*	1.5
Cc1cc(OCC(=O)Nc2ccc(N3CCN(C)CC3)cc2)ccc1Cl	-4.5	.	.	.	.
CC(=O)N(c1ccc2oc(=O)sc2c1)S(=O)(=O)c1ccccc1	-0.5	38.1	8.2	60.4*	17.1
O=C(CSc1ncnc2ccccc12)c1cccs1	1.3	90.2*	20.3	53.6*	-28.1
CCN1CCN(C(=S)c2ccc(Cl)cc2)CC1	1.4	30.3	0.2	37.6	.
CC(=O)Oc1cc2oc(=O)cc(C)c2cc1Cl	12.5	113.0*	+	78.6*	-57.2
CSc1ccc(CN2CCC(CO)(CCOc3ccccc3)CC2)cc1	1.0	.	.	.	.
CCOc1cc(-c2nc3ccccc3s2)ccc1O	2.9	116.7*	+	54.9*	38.2
COc1ccc(-n2nnnc2Sc2ccc(S(=O)(=O)N3CCOCC3)cn2)cc1	1.4	34.9	.	57.1*	-39.0
CC(C)c1nc(SCC(=O)Nc2ccc3c(c2)OCO3)n[nH]1	1.5	-3.4	-1.5	1.9	.
CCOC(=O)N1CCC(NC(=O)c2ccc3c(c2)N(C)CCS3)CC1	.	.	0.5	67.0*	49.7*
CC(C)(C)c1cc(C(=S)N2CCN(CCO)CC2)cc(C(C)(C)C)c1O	?	47.1	1.9	51.8*	9.4
COC(=O)c1ccc(C(=O)OC)c(NC(=S)N2CCCCC2C)c1 (configuration not stated)	?	86.7*	7.4	72.4*	67.2*
Cc1ccc2c(c1C)NC(=O)C21N2CCCC2C(C(=O)c2ccc3ccccc3c2)C12C(=O)Nc1ccccc12 (configuration not stated)	.	-2.0	22.1	0.7	.
Cc1ccccc1NC(=O)c1nn(C)c2c1CS(=O)(=O)c1ccccc1-2	-0.1	.	.	.	.
COc1ccc2cc(C(=O)c3ccccc3)c(=O)oc2c1	-3.7	4.8	0.7	1.8	.
CN1CCN(C2=C(Cl)C(=O)N(c3ccc(Cl)c(Cl)c3)C2=O)CC1	-3.9	23.4	-3.0	11.9	.
COC(OC)c1ccnc(-c2ccc(OC(C)=O)cc2)n1	2.4	-0.6	21.6	-1.0	.
COc1ccccc1CNC(=O)CN1C(=O)c2ccc([N+](=O)[O-])cc2C1=O	1.4	.	.	.	.
O=c1c2c3c(sc2nc2n1CCCCC2)C(O)CCC3 (configuration not stated)	-3.6	-4.9	12.9	-0.6	.
OCCC1CN(Cc2c(F)cccc2Cl)CCN1C1CCCCC1 (configuration not stated)	4.4	-0.5	25.3	0.2	.
